Compound activity (PubChem)
Most compounds without a hit are left out; they make up all but 2.2% or so of the library.
Runt-CBFb FRET: Runt domain-CBFb interaction inhibition; Cerulean-Runt/Venus-CBFb FRET ratio 530/480, 1 h; Q01196+Q13951; inhibition, % at 20 µM; 0.46% of 220,000 active;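 active = inhibition over about 50% at 20 µM in the single-dose screen, limit read from the data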;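 also: 0% = DMSO wells and 100% = excess unlabeled CBFb competitor control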
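Assay system: Cerulean-Runt domain fusion protein, energy donor; Signal: fluorescence energy transfer, 422 nm excitation, 530/480 nm emission; Timing: 1 h compound exposure, room temperature; Control set: unlabeled CBFb; Medium: Tris buffer pH 7.5 with salts and BSA; Compound: single test concentration of 20 µM, 1% DMSO final; Probe or stimulus: Venus-CBFb 100 nM.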
RanGTP-Imp inh: inhibitors of RanGTP-importin-beta interaction, primary screen, biochemical, FRET, CFP-Ran, YFP-importin-beta, homogeneous; cell-free CFP-Ran/YFP-importin-beta FRET ratio; inhibition, % (concentration not given with the values); 1.1% of 300,000 active;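 active = more than half of the replicate wells show a fall in the fluorescence ratio signal beyond about 16%, limit read from the data, passing the limit was not always enough; inconclusive = exactly half of the replicate wells pass the set limit; inactive = fewer than half of replicates pass the limit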;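 also: 0% = DMSO wells and 100% = Ran loaded with GDP instead of GTP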
Hck-Nef inh: inhibitors of human Hck kinase activated by Nef; inhibition, % at 20 µM; P08631; 0.68% of 220,000 active; Recombinant Hck-YEEI plus Nef, Z-Lyte FRET kinase assay;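 active = Hck-Nef kinase inhibition above about 50%, limit read from the data; inactive = inhibition below that limit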;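 also: 0% = DMSO with Hck plus Nef and 100% = Hck alone without Nef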
Target sequence (P08631 whole entry, looked up): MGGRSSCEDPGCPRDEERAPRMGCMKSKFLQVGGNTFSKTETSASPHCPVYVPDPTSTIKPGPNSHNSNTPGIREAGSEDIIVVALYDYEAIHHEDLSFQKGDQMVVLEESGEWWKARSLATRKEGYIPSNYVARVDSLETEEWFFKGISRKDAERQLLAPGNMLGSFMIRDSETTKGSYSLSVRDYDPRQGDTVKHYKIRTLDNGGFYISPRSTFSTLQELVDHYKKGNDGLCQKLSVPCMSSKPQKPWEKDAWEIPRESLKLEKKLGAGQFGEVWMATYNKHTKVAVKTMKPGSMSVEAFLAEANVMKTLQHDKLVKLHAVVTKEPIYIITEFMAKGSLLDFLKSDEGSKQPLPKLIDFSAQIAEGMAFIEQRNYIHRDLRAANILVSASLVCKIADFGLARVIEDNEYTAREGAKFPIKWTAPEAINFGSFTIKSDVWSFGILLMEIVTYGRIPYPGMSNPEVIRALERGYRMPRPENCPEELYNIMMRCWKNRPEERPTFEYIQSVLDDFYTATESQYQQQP
Runt-SMMHC FRET: blocks binding of human RUNX1 Runt domain to CBFb-SMMHC; AID 1434; 0.74% of 220,000 active; inhibition, % at 20 µM; Cerulean-Runt/Venus-CBFb-SMMHC FRET ratio 530/480, 1 h; Q01196+Q13951;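 active = mean inhibition across duplicate retests at 20 µM reaching about 50%, limit read from the data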;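 also: 0% = DMSO wells and 100% = wells with excess untagged CBFb-SMMHC; inhibitors lower the FRET ratio by blocking Runt binding to CBFb-SMMHC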
14-3-3 Bad inh: disrupts binding of bovine 14-3-3 zeta to phospho-Bad peptide; P63103; TR-FRET 14-3-3zeta/Dy647-pBad peptide displacement, 1 h; inhibition, % at 21.7 µM; 0.71% of 220,000 active; AID 781;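 active = inhibition above about 70%, limit read from the data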;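 also: 0% = full 14-3-3 plus peptide FRET controls and 100% = background without 14-3-3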
TbHK1 inh: blocks Trypanosoma brucei hexokinase 1 activity | recombinant TbHK1, G6PDH-coupled NADH A340 | inhibition, % at 10 µM | AID 1430 | 0.11% of 220,000 active;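 active = inhibition of 50% or more in the single-dose primary screen; inactive = inhibition below 50%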
RUNX1 CBFb TR: disrupts human RUNX1 Runt domain binding to CBFb | 20% of 480 active | shares compounds with Runt-CBFb FRET | inhibition, % at 20 µM | TR-FRET RUNX1 Runt domain-CBFb binding; in the data active = inhibition above about 40%
Starred values were filed as active, the others as inactive; ? = inconclusive; . = no result shown; [ ] = another dose, or the depositor's remark.

SMILES	Runt-CBFb FRET	RanGTP-Imp inh	Hck-Nef inh	Runt-SMMHC FRET	14-3-3 Bad inh	TbHK1 inh	RUNX1 CBFb TR
Oc1ccc(Cl)cc1C1=Nc2ccccc2N=C(c2ccco2)C1	-31.5	0.5	6.6	-50.6	10.0	-20.4	.
COC(=O)c1c(C(=O)OC)c2ccccn2c1C(=O)c1ccccc1	.	1.1	.	.	.	.	.
CSc1nc(C)cc(C)c1C#N	.	3.1	0.8	-1.1	.	-0.3	.
CCOC(=O)c1cc2c(=O)n3cccc(C)c3nc2n(CCOC)c1=NC(C)=O	94.5*	70.4*	87.0*	87.4*	4.5	-22.9	-3.4
CN(C)S(=O)(=O)Oc1cccc(C(=O)Nc2ccc([N+](=O)[O-])cc2)c1	1.0	0.1	18.0	0.5	-4.8	-5.7	.
COc1ccc(-c2noc(CCC(=O)N3CCC(C)CC3)n2)cc1	85.1*	0.2	0.5	-1.8	2.8	0.3	-1.9
O=C1Nc2ccc(Br)cc2C1(O)c1ccc(F)cc1 (stereo not given)	.	1.4	.	.	.	.	.
Oc1ccc(/C=N/N=C(c2ccccc2)c2ccccc2)c(O)c1O	56.7*	.	-1.1	46.5	16.6	4.0	62.8*
Cc1ccc(NC(=S)N(CCN(C)C)Cc2cccs2)c(C)c1	54.1*	-0.7	22.3	43.4	-6.9	7.4	22.8
CCOC(=O)c1ccc2nc(C)cc(Nc3cccc(C(=O)O)c3)c2c1	-1.4	3.6	-4.5	0.4	-8.1	-9.9	.
CC(=O)N=c1c(C#N)cc2c(=O)n3ccccc3nc2n1CCCOC(C)C	76.5*	102.0*	55.6*	81.7*	4.2	-6.2	38.3
COC(=O)c1cccc(NC(=O)CC2C(=O)NCCN2C(=O)Nc2cc(C)cc(C)c2)c1 (stereo not given)	.	6.9	.	.	.	.	.
Cn1c(SCc2cccc(Br)c2)nnc1-c1ccncc1	.	7.5	.	.	.	.	.
CC(=O)Nc1ccc(/C=N/NC(=O)c2cc(-c3ccco3)nc3ccccc23)cc1	14.3	1.6	14.7	-1.2	-11.3	-15.0	.
Cc1ccc2c(c1)sc(C)[n+]2CCCS(=O)(=O)[O-]	57.9*	0.9	30.9	50.3	-16.3	0.0	29.1
COc1ccc(N/C=C2/Sc3ccccc3NC2=O)cc1	61.4*	0.5	25.6	54.0*	-22.2	-8.2	13.9
Cc1cccn2c(=O)c(C=O)c(N3CCC4(CC3)OCCO4)nc12	-1.7	1.4	-11.2	0.2	-4.3	-16.4	.
COc1ccc(C2C(C#N)=C(N)OC(C(C)(C)C)=C2C#N)cc1OC (stereo not given)	5.0	8.2	2.2	10.9	-13.6	-18.0	.
Cc1cc(=O)n(C(C)(C)C)c(=O)n1Cc1ccccc1	.	6.4	.	.	.	.	.
Cc1c(Cc2ccccc2)c(=O)oc2cc(O)ccc12	66.3*	3.8	138.9*	127.6*	-2.5	-25.4	-4.7
O=c1oc2c(-c3cccc(F)c3)cc(O)cc2s1	58.2*	-1.2	28.4	9.0	-9.1	20.8	22.9
Cc1c(C)c2cc(Cl)c(O)c(CN3CCCC(C)C3)c2oc1=O (stereo not given)	83.6*	?	81.4*	139.4*	3.0	-24.6	32.6
Cc1cc(C)c2c(n1)sc1c(O)cc(=O)[nH]c12	51.9*	-0.3	3.9	35.7	6.2	-10.8	21.4
Cc1ccc(-n2cc(CNCCN3CCOC3=O)c(-c3cccc(C)c3)n2)cc1	.	1.6	15.2	.	-12.5	-7.6	.
CC(=O)c1ccc(OC(=O)CCc2nc3ccccc3s2)cc1	58.7*	-2.5	5.6	37.2	1.0	-1.7	41.8*
SMILES	Runt-CBFb FRET	RanGTP-Imp inh	Hck-Nef inh	Runt-SMMHC FRET	14-3-3 Bad inh	TbHK1 inh	RUNX1 CBFb TR
CCn1nc(NS(=O)(=O)c2ccc([N+](=O)[O-])cc2)c2cc3cccc(C)c3nc21	.	-1.2	.	.	.	.	.
Cc1nonc1OCCNCc1c(C(=O)N(C)C)nc2ccc(Cl)cn12	.	?	23.9	.	3.3	6.6	.
Cc1cc(=O)oc2c(CN3CCCCC3)c(O)c(Cl)cc12	62.1*	8.8	124.8*	134.5*	73.3*[fluorescence artefact?]	-22.2	-6.2
CN(C)C(CNC(=O)c1cccc(S(=O)(=O)NCc2ccccc2)c1)c1ccco1 (stereo not given)	.	-0.2	.	.	.	.	.
Cc1ccc(/C=c2\sc3nc(-c4ccco4)nn3c2=O)o1	53.2*	12.4	12.7	28.6	0.6	-3.6	88.5*
C[C@]12CCC3C(CC=C4C[C@@H](O)CC[C@@]43C)C1CCC2[C@]1(C)CCC(=O)O1 (stereo not given in full)	2.3	0.0	11.0	-0.4	2.7	19.3	.
CCOC(=O)c1c(NC(=O)/C=C/C(=O)O)sc(C)c1-c1ccc(C)c(C)c1	1.3	7.7	29.8	-5.4	0.9	-17.5	.
COc1cccc(C(c2c(N)[nH]c(=S)[nH]c2=O)c2c(N)[nH]c(=S)[nH]c2=O)c1	50.9*	0.9	-22.2	18.7	-1.4	-8.9	56.1*
CCOC(=O)C1=C(CNCCc2ccc(Cl)cc2)NC(=O)NC1c1ccc2c(c1)OCO2 (stereo not given)	65.3*	-5.3	1.1	0.7	-7.3	0.8	6.8
Cc1ccc2nc3c(cc(C(=O)NCCCn4ccnc4)n3C)c(=O)n2c1	53.6*	-2.8	34.6	77.1*	12.0	-29.5	-23.3
CN1CCc2cccc3c2[C@@H]1Cc1ccc(O)c(O)c1-3	86.2*	.	7.9	.	26.3	3.3	68.3*
Cc1ccc(/C=C/C(=O)N2CCN(c3ccc(F)cc3)CC2)o1	51.0*	3.0	1.3	20.5	-26.8	6.8	33.4
CCCCCn1c(N)c(-c2nc3ccccc3o2)c2c([N+](=O)[O-])nn(CC)c(=O)c21	-4.7	8.4	2.2	-4.5	33.8	-8.8	.
Fc1ccccc1C1CC(c2ccco2)=Nc2ccccc2S1 (stereo not given)	50.4*	2.2	10.6	2.6	-2.8	-22.3	22.0
Cn1ccnc1Sc1nc2ccccc2nc1NS(=O)(=O)c1ccccc1	60.9*	?	-2.5	73.0*	0.5	-12.2	54.5*
COc1cc(CN2CCN(C(=O)CC(C)C)CC2)cc(OC)c1O	2.5	3.1	-12.0	-0.2	38.8	-0.5	.
CNCc1ccccc1Sc1cc(O)ccc1O	51.5*	.	2.3	43.7	57.4	-1.3	-2.2
O=C(CC1Sc2ccccc2NC1=O)OCc1cc(=O)oc2cc(O)ccc12 (stereo not given)	62.0*	?	13.5	.	-14.5	14.0	48.9*
Cc1cc(=O)oc2c(CN3CCC(C)CC3)c(O)c(Cl)cc12	77.2*	.	117.9*	140.2*	-6.1	-21.6	41.2*
